Screening data: PubChem, several laboratories
This is a sample that favours compounds with a hit; in the whole collection about 4.1% have one here.
KCC2 mod – modulates chloride dependent transport by human KCC2; KCC2 cells, thallium flux FluoZin-2 fluorescence; B-score of Tl+ flux slope (higher = more flux/activation; lower = inhibition) at 10 µM; 2.2% of 190,000 active; AID 1456;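 active means thallium flux slope and its plate-corrected score both differing from the plate sample mean at a set confidence after two filtering rounds, in either direction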;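 further: slope of fluorescence scaled to starting intensity during 10 to 20 s after thallium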
KCNQ1 pot – potentiates or activates the human KCNQ1 potassium channel; B-score at 10 µM; 0.35% of 310,000 active; CHO-K1 KCNQ1, thallium flux FluxOR fluorescence; stronger effect = higher value; P51787;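 active means fluorescence ratio B-score, a plate-corrected score, at least three library SD, with initial intensity B-score within 5 SD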
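assay system = CHO-K1 cells stably expressing KCNQ1 | medium = assay buffer, equal DMSO in all wells | timing = 37 °C overnight plating, 90-min dark dye load, 20-min compound pretreatment | measured by = kinetic FluxOR thallium fluorescence, 10-s 1-Hz baseline, 110-s post-stimulus read | measure = fluorescence change relative to baseline, converted to B score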
KCNQ1 inh – inhibitors of human KCNQ1 potassium channel; P51787; CHO-K1 KCNQ1, FluxOR thallium flux fluorescence; stronger effect = higher value; B-score at 10 µM; 1.3% of 310,000 active; AID 2642;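 active means compounds whose thallium flux B-score, printed positive for inhibition, exceeds three library SD while starting fluorescence stays within three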;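 further: channel opened by potassium depolarization with thallium stimulus after 20 min compound exposure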
hERG rescue – hERG (human) protection from proarrhythmic block; activation (rescue from dofetilide block), less the hit threshold, % at 10 µM; CHO-hERG, FluxOR thallium flux, dofetilide IC70 present; 0.51% of 310,000 active;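 active means activation above the mean of controls blocked by dofetilide plus 5 SD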;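 further: thallium influx through hERG after potassium depolarization seen as dye fluorescence rise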
KCNK9 block – inhibitors of human KCNK9 two-pore domain potassium channel; Q9NPC2; HEK293 KCNK9, FluxOR thallium flux fluorescence; stronger effect = lower value; B-score at 10 µM; 1.2% of 310,000 active;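 active means ratio B-score over 3 SD below the library mean, with starting fluorescence within 5 SD of its mean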;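 further: negative B-score means less thallium flux so channel inhibition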
KCNK3 inh – human KCNK3 channel inhibition, primary screen; CHO-KCNK3 thallium flux, FluxOR fluorescence; stronger effect = lower value; B-score at 10 µM; O14649; 0.84% of 340,000 active;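 active means B-score under library mean minus 4 SD, starting fluorescence ratio at most library mean plus 5 SD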;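 further: more negative B-score means stronger inhibition of thallium flux through KCNK3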
Target sequence (O14649 whole entry, looked up): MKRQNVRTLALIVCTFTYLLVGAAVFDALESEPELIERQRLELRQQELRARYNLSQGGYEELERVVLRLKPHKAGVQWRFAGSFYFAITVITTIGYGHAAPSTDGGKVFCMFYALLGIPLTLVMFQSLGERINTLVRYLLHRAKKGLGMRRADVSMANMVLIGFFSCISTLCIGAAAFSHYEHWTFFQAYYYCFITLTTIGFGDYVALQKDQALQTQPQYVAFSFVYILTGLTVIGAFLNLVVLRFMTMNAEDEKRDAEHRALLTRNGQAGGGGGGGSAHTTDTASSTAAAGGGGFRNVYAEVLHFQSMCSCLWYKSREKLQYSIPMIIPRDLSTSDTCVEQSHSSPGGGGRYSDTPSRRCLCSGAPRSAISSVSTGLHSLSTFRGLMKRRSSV
KCC2 sec1 – KCC2 (human) modulation, secondary assay. shares compounds with KCC2 mod. HEK293-KCC2, thallium flux, FluoZin2 fluorescence; stronger effect = higher value. normalised thallium flux (F/F0 slope) at 10 µM. 15% of 3,700 active. AID 1713;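 active means thallium flux slope above the same plate's solvent-only control mean plus 3 SD; inconclusive means the two replicate wells disagree; inactive means no significant difference from solvent-only control wells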
KCC2 bumet counter – thallium flux persisting under bumetanide in KCC2 cells, counter-screen secondary assay. normalized thallium flux at 10 µM. shares compounds with KCC2 mod. HEK293-KCC2 + bumetanide/ouabain, thallium flux FluoZin2; stronger effect = higher value. 49% of 3,700 active;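 active means thallium entry rate above the same plate's blocked-transporter control wells by more than 3 SD; inconclusive means the two repeat wells disagree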;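 further: raw slope of fluorescence over initial fluorescence between 10 and 20 s after thallium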
KCC2 secondary2 – confirmation of human KCC2 transport modulators; HEK293-KCC2, thallium flux FluoZin2 fluorescence; actives lie on both sides; F/F0 rise rate, 10–20 s post-thallium; AID 1715; shares compounds with KCC2 mod; normalized thallium flux at 10 µM; 23% of 3,700 active;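 active means thallium flux slope more than 3 SD above or below the plate's solvent-only control mean, mostly below; inconclusive means the two repeat wells disagreed; inactive means no significant shift from solvent-only controls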
HEK counter1 – counter-screen for KCC2 modulators: effect in parental HEK293 cells. shares compounds with KCC2 mod. thallium flux rate (normalised fluorescence) at 10 µM. thallium flux FluoZin2, ouabain; baseline-ratio fluorescence slope, 10–20 s after thallium. 46% of 3,700 active;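 active means thallium flux rate significantly above the same plate's solvent-only control wells, beyond their mean plus 3 SD; inconclusive means the two replicate wells gave conflicting results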
KCC2 retest ouab – confirmation of human KCC2 modulators with ouabain | shares compounds with KCC2 mod | HEK293-KCC2, thallium flux FluoZin2 fluorescence; bidirectional: low = inhibitor, high = activator | raw Tl+ flux slope (below DMSO = inhibition, above = activation) at 10 µM | 48% of 3,700 active | AID 1717;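 active means thallium flux slope beyond 3 SD from same-plate DMSO control mean in most replicates, usually higher, sometimes lower; inconclusive means repeat tests gave conflicting results; inactive means no significant difference from controls in most replicates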;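 further: slope of initial-normalized fluorescence between seconds 10 and 20 after thallium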
HEK counter2 – counter-screen for KCC2 modulators: effect in parental HEK293 cells; shares compounds with KCC2 mod; thallium flux slope at 10 µM; 33% of 3,700 active; AID 1718; thallium flux FluoZin-2 fluorescence slope;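 active means thallium flux slope above the same plate's solvent-control mean plus 3 SD in both duplicate wells; inconclusive means duplicate wells that disagreed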;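 further: run without ouabain in cells lacking the KCC2 cotransporter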
Large screens that a line does not name were inactive (follow-up assays come after a bar, where shown).

CCC(=O)NC(=S)Nc1cccc(-c2nc3ncccc3o2)c1	none
C/C(=N\NC(=S)NCc1ccccc1)c1cccc(Br)c1	KCC2 mod 4.8 | KCC2 sec1 inactive | KCC2 bumet counter 0.017 | KCC2 secondary2 inactive | HEK counter1 inactive | KCC2 retest ouab inactive | HEK counter2 inactive
C=CCn1c(SCc2csc(C)n2)nc2sc3c(c2c1=O)CCCCC3	none
Clc1ccc(OCc2cn3ccccc3n2)c2ncccc12	KCC2 mod -3.74 | KCC2 sec1 inactive | KCC2 bumet counter inactive | KCC2 secondary2 inactive | HEK counter1 inactive | KCC2 retest ouab inactive | HEK counter2 inactive
CC1CCCC(C)N1/N=C/c1ccccc1F (stereo not drawn)	none (no result: KCC2 mod)
C/C(CCc1ccco1)=N\NC(=O)CNc1c(Br)cc(Br)cc1Br	none
CCCCCCN1N=C(C)C(C(=O)c2ccc(Cl)cc2)C1=O (stereo not drawn)	KCC2 mod 5 | KCC2 sec1 0.013 | KCC2 bumet counter 0.025 | KCC2 secondary2 inactive | HEK counter1 0.014 | KCC2 retest ouab 0.032 | HEK counter2 inconclusive
On1c(-c2ccccc2)nc2ccc(Cl)cc21	none
CC(=O)NCCn1c(C)cc2ccccc21	none
C=CCN1C(=O)N(/C=C/C)c2cccc3cccc1c23	KCC2 mod 7.61 | KCC2 sec1 inactive | KCC2 bumet counter inactive | KCC2 secondary2 inactive | HEK counter1 0.00568 | KCC2 retest ouab inactive | HEK counter2 inactive
O=C(COc1ccc(Cl)cc1Br)Nc1ccccc1N1CCCC1	none (no result: KCC2 mod)
CCC1CCCCN1C(=S)NC(=O)c1cccs1 (stereo not drawn)	KCC2 mod 63, KCNQ1 pot 8, hERG rescue 5.3 | KCC2 sec1 0.036 | KCC2 bumet counter 0.1 | KCC2 secondary2 0.086 | HEK counter1 0.088 | KCC2 retest ouab 0.088 | HEK counter2 0.087
CC12CCCCN1CCCc1c2[nH]c2ccccc12 (stereo not drawn)	KCC2 mod 8.24 | KCC2 sec1 inconclusive | KCC2 bumet counter inactive | KCC2 secondary2 inactive | HEK counter1 inactive | KCC2 retest ouab inconclusive | HEK counter2 inactive
Cc1[nH]c(=O)c(C#N)c(C)c1CSc1ncccn1	none (no result: KCC2 mod)
CCOC(=O)Cc1csc(NC(=S)NC(=O)c2cc(OC)cc(OC)c2)n1	KCC2 mod 26 | KCC2 sec1 0.015 | KCC2 bumet counter 0.034 | KCC2 secondary2 inactive | HEK counter1 0.023 | KCC2 retest ouab 0.065 | HEK counter2 0.012
